Results taken from ChEMBL document CHEMBL1147740, “Synthesis and biological activity of isoxazolidinyl polycyclic aromatic hydrocarbons: potential DNA intercalators” (J Med Chem, 2006).
Values after ≈ are worked out from the molar mass of the structure shown. *1 amine or outer side, *2 acyl side, *3 side chain or, on linkers, in order; H or OH if unused. Where a SMILES comes first, the peptide text is derived from it. Bridges are numbered along the chain shown (N, C = ends). Roman numbers before positions name the chains, in order. [ ]: non-standard residue; d: D form. Actinocin(1to9) = Cc1c2oc3c(C)ccc(C(=O)[*:2])c3nc-2c(C(=O)[*:1])c(N)c1=O; NMeV = CN[C@H](C(=O)O)C(C)C; Sar = CNCC(=O)O

Assays:
[1] = tested on: MOLT-3; assay: Cytotoxicity against MOLT3 Leukemia cells by MTS assay; format: functional, cell-based, Homo sapiens
Procedure, shortened: (§1)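 MTS tetrazolium reduction assay; cells grown under optimal culture conditions for 20 h with compound at 10 to 500 µM or without it; MTS reagent then added for 1 h at 37 °C, humidified 5% CO2; absorbance read at 490 nm. Triplicate. IC50 is the concentration giving 50% reduction of absorbance.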

[2] = tested on: HEL; assay: Antiviral activity against HEL cells; format: functional, Homo sapiens
Procedure, shortened: (§2)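 Cytotoxicity scored as the concentration giving a microscopically detectable alteration of normal cell morphology in HEL, HeLa or Vero cells.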

[3] = tested on: Human alphaherpesvirus 1; assay: Antiviral activity against herpes simplex virus 1 TK- KOS ACVr strain in HEL cells; format: functional
Procedure, shortened: (§3)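 Minimum inhibitory concentration (µg/mL) needed to reduce virus-induced cytopathogenicity by 50%; HSV strains in HEL cells, Punta Toro virus in Vero cells.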

[4] = tested on: Vero; assay: Antiviral activity against vero cells; format: functional, Chlorocebus sabaeus; procedure, shortened: as §2
[5] = tested on: THP-1; assay: Cytotoxicity against THP1 Leukemia cells by MTS assay; format: functional, cell-based, Homo sapiens; details: thp-1; procedure, shortened: as §1
[6] = tested on: U-937; assay: Cytotoxicity against U937 Lymphoma cells by MTS assay; format: functional, cell-based, Homo sapiens; procedure, shortened: as §1
[7] = tested on: Punta Toro virus; assay: Antiviral activity against Punta Toro virus in vero cells; format: functional; procedure, shortened: as §3
[8] = tested on: HeLa; assay: Antiviral activity against HeLa cells; format: functional, Homo sapiens; procedure, shortened: as §2
[9] = tested on: Vero; assay: Cytotoxicity against normal vero kidney cells by MTS assay; format: functional, cell-based, Chlorocebus sabaeus; details: vero; procedure, shortened: as §1
[10] = tested on: Coxsackievirus B4; assay: Antiviral activity against Coxsackie virus B4 in HeLa cells; format: functional; details: Enterovirus B
Procedure, shortened: (§4)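 Virus infection of HeLa cell cultures. The endpoint is the minimum inhibitory concentration (µg/mL) that reduces virus-induced cytopathogenicity by 50%.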

[11] = tested on: Vesicular stomatitis virus; assay: Antiviral activity against Vesicular stomatitis virus in HeLa cells; format: functional; procedure, shortened: as §4
[12] = tested on: Respiratory syncytial virus; assay: Antiviral activity against Respiratory syncytial virus in HeLa cells; format: functional; details: human respiratory syncytial virus; procedure, shortened: as §4
[13] = tested on: Coxsackievirus B4; assay: Antiviral activity against Coxsackie virus B4 in vero cells; format: functional; details: Enterovirus B
Procedure, shortened: (§5)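 Virus infection of Vero cell cultures. The endpoint is the minimum inhibitory concentration (µg/mL) that reduces virus-induced cytopathogenicity by 50%.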

[14] = tested on: Mammalian orthoreovirus 1; assay: Antiviral activity against Reovirus 1 in vero cells; format: functional; procedure, shortened: as §5
[15] = tested on: Sindbis virus; assay: Antiviral activity against Sindbis virus in vero cells; format: functional; procedure, shortened: as §5
[16] = tested on: Human respirovirus 3; assay: Antiviral activity against Parainfluenza-3 virus in vero cells; format: functional; procedure, shortened: as §5
[17] = tested on: Human alphaherpesvirus 2; assay: Antiviral activity against Herpes simplex virus 2 G strain in HEL cells; format: functional; details: Human alphaherpesvirus 2, G; procedure, shortened: as §3
[18] = tested on: Human alphaherpesvirus 1; assay: Antiviral activity against Herpes simplex virus 1 KOS strain in HEL cells; format: functional, Human herpesvirus 1 strain KOS; details: Human alphaherpesvirus 1, KOS; procedure, shortened: as §3
[19] = tested on: Vaccinia virus; assay: Antiviral activity against Vaccinia virus in HEL cells; format: functional; details: Orthopoxvirus vaccinia
Procedure, shortened: (§6)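 Virus infection of HEL cell cultures. The endpoint is the minimum inhibitory concentration (µg/mL) that reduces virus-induced cytopathogenicity by 50%.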

[20] = tested on: Vesicular stomatitis virus; assay: Antiviral activity against Vesicular stomatitis virus in HEL cells; format: functional; procedure, shortened: as §6
[21] = Chlorocebus sabaeus, Vero, read-out: MCC
[22] = Punta Toro virus, read-out: MIC50
[23] = Homo sapiens, HeLa, read-out: MCC
[24] = Homo sapiens, HEL, read-out: MCC
[25] = Human alphaherpesvirus 1, TK- KOS ACVr, read-out: MIC50

SMILES	MIC50 [10] [µg/mL]	MIC50 [11] [µg/mL]	MIC50 [12] [µg/mL]	MIC50 [13] [µg/mL]	MIC50 [14] [µg/mL]	MIC50 [15] [µg/mL]	MCC [4, 21] [µg/mL]	MIC50 [7, 22] [µg/mL]	MIC50 [16] [µg/mL]	MCC [8, 23] [µg/mL]	MIC50 [17] [µg/mL]	MCC [2, 24] [µg/mL]	MIC50 [3, 25] [µg/mL]	MIC50 [18] [µg/mL]	MIC50 [19] [µg/mL]	MIC50 [20] [µg/mL]	other results
CN1O[C@H](CO)C[C@@H]1c1c2ccccc2cc2ccccc12 (relative stereo)	–	–	–	–	–	–	–	–	–	–	–	–	–	–	–	–	IC50 ([1]; Homo sapiens, MOLT-3): > 500 µM
CN1O[C@H](CO)C[C@@H]1c1cc2ccccc2c2ccccc12 (relative stereo)	–	–	–	–	–	–	–	–	–	–	–	–	–	–	–	–	IC50 ([1]; molt-3): 128 µM; MCC [2]: 400 µg/mL; MIC50 [3]: >80 µg/mL; MCC [4]: 80 µg/mL; IC50 [5]: 148 µM; IC50 ([6]; u-937): 154 µM; MIC50 [7]: 9.6 µg/mL (≈ 32.7 µM); MCC [8]: 80 µg/mL; IC50 [9]: 231 µM
Nc1ncnc2c1ncn2C[C@H](O)CO [(S)-DHPA]	> 400	> 400	> 400	> 400	240 (≈ 1150 µM)	> 400	> 400	> 400	400 (≈ 1910 µM)	> 400	–	–	–	–	–	–	–
Nc1nc2c(ncn2COCCO)c(=O)[nH]1 [ACYCLOVIR]	–	–	–	–	–	–	–	–	–	–	0.384 (≈ 1.71 µM)	> 400	48 (≈ 213 µM)	0.384 (≈ 1.71 µM)	> 400	> 400	–
O=c1[nH]c(=O)n([C@H]2C[C@H](O)[C@@H](CO)O2)cc1/C=C/Br [BRIVUDINE]	> 400	> 400	> 400	> 400	> 400	> 400	> 400	> 400	> 400	> 400	240 (≈ 720 µM)	> 400	> 400	0.128 (≈ 0.384 µM)	48 (≈ 144 µM)	> 400	–
Cc1c2oc3c(C)ccc(C(=O)N[C@@H]4C(=O)N[C@H](C(C)C)C(=O)N5CCC[C@H]5C(=O)N(C)CC(=O)N(C)[C@@H](C(C)C)C(=O)O[C@@H]4C)c3nc-2c(C(=O)N[C@@H]2C(=O)N[C@H](C(C)C)C(=O)N3CCC[C@H]3C(=O)N(C)CC(=O)N(C)[C@@H](C(C)C)C(=O)O[C@@H]2C)c(N)c1=O [DACTINOMYCIN] (I: T[dV]P[Sar][NMeV] / II: T[dV]P[Sar][NMeV]; ester I:1-I:C, II:1-II:C; linker I:N-II:N via Actinocin(1to9))	–	–	–	–	–	–	–	–	–	–	–	–	–	–	–	–	IC50 ([1]; Homo sapiens, MOLT-3): < 1 µM; IC50 ([6]; Homo sapiens, U-937): < 1 µM
Nc1nc2c(ncn2COC(CO)CO)c(=O)[nH]1 [GANCICLOVIR]	–	–	–	–	–	–	–	–	–	–	0.032 (≈ 0.125 µM)	> 100	0.48 (≈ 1.88 µM)	0.096 (≈ 0.376 µM)	> 100	> 100	–
NC(=O)c1ncn([C@@H]2O[C@H](CO)[C@@H](O)[C@H]2O)n1 [RIBAVIRIN]	9.6 (≈ 39.3 µM)	16 (≈ 65.5 µM)	9.6 (≈ 39.3 µM)	> 400	16 (≈ 65.5 µM)	> 400	> 400	80 (≈ 328 µM)	48 (≈ 197 µM)	> 400	> 400	> 400	> 400	240 (≈ 983 µM)	80 (≈ 328 µM)	240 (≈ 983 µM)	–
